# Reference: ChEMBL document CHEMBL1764987, “The identification of the 2-phenylphthalazin-1(2H)-one scaffold as a new decorable core skeleton for the design of potent and selective human A3 adenosine receptor antagonists” (J Med Chem, 2011)
# Assays:
# [1] = target: T1, Adenosine receptor A1 (Homo sapiens) (UniProt P30542); experiment: Displacement of [3H]DPCPX from human cloned adenosine A1 receptor expressed in CHO cells at 10 uM; type: cell-based
# T1 sequence (whole entry): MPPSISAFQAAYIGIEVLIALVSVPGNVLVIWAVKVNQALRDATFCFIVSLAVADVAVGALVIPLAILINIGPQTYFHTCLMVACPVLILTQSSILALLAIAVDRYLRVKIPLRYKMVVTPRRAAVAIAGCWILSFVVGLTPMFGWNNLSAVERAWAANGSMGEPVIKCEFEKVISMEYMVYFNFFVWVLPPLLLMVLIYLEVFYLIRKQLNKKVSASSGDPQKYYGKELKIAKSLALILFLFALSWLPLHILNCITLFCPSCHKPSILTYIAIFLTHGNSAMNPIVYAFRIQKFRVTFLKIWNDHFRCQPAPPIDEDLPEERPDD
# Outline: (§1)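 Radioligand displacement in CHO membranes stably expressing hA1 ([3H]DPCPX, Kd 3 nM) or hA2A ([3H]NECA, Kd 30 nM). Percent inhibition of specific binding at 10 μM. Full curves used five concentrations in triplicate, with IC50 converted to Ki by Cheng-Prusoff.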
# [2] = target: T2, Adenosine receptor A3 (Homo sapiens) (UniProt P0DMS8); experiment: Displacement of [125I]AB-MECA from human cloned adenosine A3 receptor expressed in CHO cells at 1 uM; type: cell-based
# T2 sequence (whole entry): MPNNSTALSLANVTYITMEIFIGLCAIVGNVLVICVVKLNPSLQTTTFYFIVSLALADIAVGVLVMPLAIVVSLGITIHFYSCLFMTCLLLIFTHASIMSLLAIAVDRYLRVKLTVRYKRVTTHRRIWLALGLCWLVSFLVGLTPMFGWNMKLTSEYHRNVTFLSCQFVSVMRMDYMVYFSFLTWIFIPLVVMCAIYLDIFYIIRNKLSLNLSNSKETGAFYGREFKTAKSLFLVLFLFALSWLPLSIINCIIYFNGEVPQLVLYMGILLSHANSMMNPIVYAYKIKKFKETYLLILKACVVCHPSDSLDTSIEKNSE
# Outline: (§2)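 Membranes from CHO cells stably expressing hA3 AR, labelled with [125I]AB-MECA (Kd 1.4 nM). IC50 from nonlinear regression using five displacer concentrations, each in triplicate. Ki calculated by Cheng-Prusoff, mean ± SEM of four assays. Single-point data are percent inhibition of specific binding at 1 μM.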
# [3] = target: Adenosine receptor A2a (Homo sapiens) (UniProt P29274); experiment: Displacement of [3H]NECA from human cloned adenosine A2A receptor expressed in CHO cells at 10 uM; type: cell-based; outline: as §1
# [4] = target: T3, Adenosine receptor A3 (Homo sapiens, UniProt P0DMS8); experiment: Displacement of [125I]AB-MECA from human cloned adenosine A3 receptor expressed in CHO cells; type: cell-based; outline: as §2
# T3 sequence (P0DMS8 whole entry): T2 sequence (whole entry)
# [5] = Displacement of [3H]CGS21680 from adenosine A2A receptor in bovine brain membranes; type: cell membranes, Bos taurus
# [6] = target: T3, Adenosine receptor A3; experiment: Antagonist activity at human cloned adenosine A3 receptor expressed in CHO cells assessed as inhibition of […] after 15 mins; type: functional, cell-based
# Outline: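 CHO cells stably expressing hA3 plated and grown 48 h. Preincubated 15 min at 37 °C with Ro20-1724 (20 μM) and adenosine deaminase (1 U/mL). Compound (1 nM to 10 μM) given for 15 min at 37 °C, then 100 nM NECA. Reversal of NECA-induced cAMP inhibition measured by [3H]cAMP competitive protein binding assay. IC50 from sigmoid nonlinear regression, means ± SEM of three experiments.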
# [7] = target: T4, Adenosine receptor A2b (Homo sapiens) (UniProt P29275); experiment: Antagonist activity at human cloned adenosine A2B receptor expressed in CHO cells assessed as inhibition of NECA-induced cAMP accumulation at 1 nM to 10 uM after 15 mins; type: functional, cell-based
# T4 sequence (whole entry): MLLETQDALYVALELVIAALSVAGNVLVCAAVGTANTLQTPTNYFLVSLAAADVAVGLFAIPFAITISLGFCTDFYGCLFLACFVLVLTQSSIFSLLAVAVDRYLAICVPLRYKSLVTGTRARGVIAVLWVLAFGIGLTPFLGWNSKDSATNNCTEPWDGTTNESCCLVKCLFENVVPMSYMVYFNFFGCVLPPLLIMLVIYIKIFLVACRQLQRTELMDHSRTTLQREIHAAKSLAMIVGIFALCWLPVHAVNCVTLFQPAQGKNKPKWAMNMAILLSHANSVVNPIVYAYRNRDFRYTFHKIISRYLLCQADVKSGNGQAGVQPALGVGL
# Outline: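 Stably transfected CHO cells (~60000) plated and grown 48 h. Preincubated 15 min at 37 °C in DMEM containing Ro20-1724 (20 μM) and adenosine deaminase (1 U/mL). Compound (1 nM to 10 μM) added for 15 min at 37 °C, then 100 nM NECA. Reaction stopped with 0.4 N HCl and lysate neutralised with KOH. cAMP measured by competitive binding to beef adrenal binding protein with [3H]cAMP (2 nM) for 150 min at 4 °C, then filtration. Read-out is percent inhibition of NECA-stimulated cAMP.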
# [8] = target: Adenosine receptors; A1 & A3 (Homo sapiens) (UniProt P30542+P0DMS8); experiment: Selectivity ratio of Ki for human cloned adenosine A1 receptor to Ki for human cloned adenosine A3 receptor
# Outline: (§3)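 Ki values from radioligand displacement at hA1 ([3H]DPCPX, Kd 3 nM), hA2A ([3H]NECA, Kd 30 nM) and hA3 ([125I]AB-MECA, Kd 1.4 nM) in CHO membranes. Five displacer concentrations in triplicate, Cheng-Prusoff conversion, means of four assays. Ratio taken as A1 or A2A Ki over A3 Ki.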
# [9] = species on record: Homo sapiens; experiment: Selectivity ratio of Ki for human cloned adenosine A2A receptor to Ki for human cloned adenosine A3 receptor; outline: as §3
# Chain of Adenosine receptor A2a (Homo sapiens) (P29274 whole entry): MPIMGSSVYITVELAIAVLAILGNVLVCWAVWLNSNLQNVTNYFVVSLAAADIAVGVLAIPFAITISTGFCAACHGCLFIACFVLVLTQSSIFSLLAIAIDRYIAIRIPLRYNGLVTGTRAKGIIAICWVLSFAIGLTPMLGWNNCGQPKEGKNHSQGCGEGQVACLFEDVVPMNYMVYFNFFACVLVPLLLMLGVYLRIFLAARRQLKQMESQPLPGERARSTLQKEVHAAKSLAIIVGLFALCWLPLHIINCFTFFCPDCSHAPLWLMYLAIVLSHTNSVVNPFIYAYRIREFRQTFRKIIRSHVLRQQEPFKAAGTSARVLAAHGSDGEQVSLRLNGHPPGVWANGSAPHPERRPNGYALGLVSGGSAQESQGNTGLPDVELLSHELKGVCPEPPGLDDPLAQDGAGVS
inhibition [1],inhibition [2],inhibition [3],Ki [4],Ki [5],IC50 [6],inhibition [7],Ratio Ki [8],Ratio Ki [9],Compound
29%,33%,33%,,,,,,,COc1ccc(NC(=O)Nc2nn(-c3ccccc3)c(=O)c3ccccc23)c(OC)c1
44%,,42%,178 nM,,,,,,O=C(Nc1ccccc1)Nc1nn(-c2ccccc2)c(=O)c2ccccc12
20%,22%,28%,,,,,,,Cc1ccccc1NC(=O)Nc1nn(-c2ccccc2)c(=O)c2ccccc12
10%,13%,9%,,,,,,,O=C(Nc1ccc(Cl)cc1)Nc1nn(-c2ccccc2)c(=O)c2ccccc12
45%,,28%,9.75 nM,,18 nM,57%,,,COc1cccc(NC(=O)Nc2nn(-c3ccccc3)c(=O)c3ccccc23)c1
4%,,51%,60.6 nM,,28 nM,0%,,,COc1ccc(NC(=O)Nc2nn(-c3ccccc3)c(=O)c3ccccc23)cc1
28%,,28%,274 nM,,,,,,COc1ccccc1CNC(=O)Nc1nn(-c2ccccc2)c(=O)c2ccccc12
29%,45%,0%,,,,,,,Cc1ccc(NC(=O)Nc2nn(-c3ccccc3)c(=O)c3ccccc23)cc1
0%,,17%,8.9 nM,,17 nM,16%,,,COc1ccccc1NC(=O)Nc1nn(-c2ccccc2)c(=O)c2ccccc12
0%,49%,3%,,,,,,,O=C(Nc1ccccc1Cl)Nc1nn(-c2ccccc2)c(=O)c2ccccc12
0%,,19%,0.776 nM,,8.25 nM,0%,10000,10000,COc1ccc(OC)c(NC(=O)Nc2nn(-c3ccccc3)c(=O)c3ccccc23)c1

# Further lines, the compound ahead of its results:
Compound,inhibition [1],inhibition [2],inhibition [3],Ki [4],Ki [5],IC50 [6],inhibition [7],Ratio Ki [8],Ratio Ki [9]
O=C(Nc1nn(-c2ccccc2)c(=O)c2ccccc12)c1ccccc1,44%,,35%,1100 nM,,,,,
O=C(Nc1ccccc1)Nc1nc2ccccc2n2c(=O)n(-c3ccccc3)nc12,,,,,2300 nM,,,,
O=C(Nc1nn(-c2ccccc2)c(=O)c2ccccc12)c1ccco1,23%,8%,41%,,,,,,
O=C(Nc1nn(-c2ccccc2)c(=O)c2ccccc12)c1ccc(Cl)cc1,26%,17%,17%,,,,,,
COc1ccc(C(=O)Nc2nn(-c3ccccc3)c(=O)c3ccccc23)cc1,0%,10%,17%,,,,,,
O=C(Cc1ccccc1)Nc1nn(-c2ccccc2)c(=O)c2ccccc12,23%,28%,4%,,,,,,
Nc1nn(-c2ccccc2)c(=O)c2ccccc12,24%,8%,45%,,,,,,
CC(=O)Nc1nn(-c2ccccc2)c(=O)c2ccccc12,52%,0%,14%,,,,,,
CC(=O)N(C(C)=O)c1nn(-c2ccccc2)c(=O)c2ccccc12,47%,0%,10%,,,,,,
O=C(NCc1ccccc1)Nc1nn(-c2ccccc2)c(=O)c2ccccc12,20%,,23%,29.6 nM,,1.15 nM,34%,,
Nc1nc2ccccc2n2c(=O)n(-c3ccccc3)nc12,,,,490 nM,,,,,
